assay: Toxicity liver stage against HepG2, at 10uM; format: cell-based; set-up: test concentration 10 uM, cell line HepG2-A16-CD81EGFP; settings: human, HepG2-A16-CD81EGFP cells; read-out: INHIBITION
Summary of the method: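 Uninfected HepG2-A16-CD81EGFP cells, 3 × 10^3 per well, 1536-well, plated on prespotted compound at 10 μM final, parasite-free screening media added to match infected plates; puromycin 10 μM positive, DMSO 0.5% negative; run in parallel with 48 h PbLuc assay at 37 °C, 5% CO2; viability by CellTiter-Glo luminescence, normalized to controls.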

Compound | cytotoxicity at 10 µM
CNC(=O)c1ccc(CN2CCC(N(C)Cc3noc(C)n3)C2)cc1 (stereo unspecified) | 5.56%
Cc1cnn(CC2CCCCN2C(=O)CCCc2nc(C)no2)c1 (stereo unspecified) | 1.46%
CC(C)n1cnc2ccc(NC(=O)CCCn3cccn3)cc2c1=O | -10.6%
CN(C)[C@@H]1CCN(C(=O)c2ccccn2)[C@H]1Cc1cnn(C)c1 | -70%
CN1CCC(Cc2noc(-c3cccc(OCC(N)=O)c3)n2)CC1 | -4.42%
CC(C)C1CCN(C(=O)NCC(=O)N(C)CC(F)(F)F)CC1 | 20.7%
CCN1CCCC12CCCN(c1ncccn1)C2 (stereo unspecified) | 0.113%
Cc1noc(C)c1CN1CC[C@H]2OCC[C@@]2(C(=O)NCC2CC2)C1 | -77.2%
Fc1ccc(OCCNC2CCN(Cc3ccncc3)CC2)c(F)c1 | -11.1%
COCC(=O)N1CCN(C(C)=O)C[C@@H]1C(=O)OC | 2.43%
CCN1CC2(CC1=O)CN(Cc1ccsc1)CCN(C(=O)C(C)C)C2 (stereo unspecified) | 5.08%
COc1ccc2c(c1)C(=O)CC1(CCN(Cc3ccc(F)cc3)CC1)O2 | 16.6%
O=C(NCc1c[nH]c(=O)[nH]c1=O)C1CCOc2ccccc2C1 (stereo unspecified) | -3.03%
COc1ccnc(N2CCN(C(=O)c3csnn3)CC2)n1 | -0.581%
CC(C)NC(=O)N1CCc2nc(C(=O)NCc3ccccc3)sc2CC1 | 4.17%
COCCN1C[C@@H]2CC[C@H]1CN(Cc1cc(=O)c3cc(C)ccc3[nH]1)C2 | -5.31%
CCOC(=O)CNC(=O)c1cc(-c2ccccc2)nc2ncnn12 | -5.75%
CC(C)(C)OCC1CN(CC2CC2)S(=O)(=O)c2cnccc2O1 (stereo unspecified) | -1.16%
CCC(C)C(=O)NCc1cccc(N2CCCCC2=O)c1 (stereo unspecified) | -6.93%
CCC(C)NC(=O)CS(=O)(=O)Cc1cc(C)ccc1C (stereo unspecified) | -3.06%
COc1cc(-c2nccn2C(C)CCn2cccn2)cc2c1OCO2 (stereo unspecified) | 0.562%

Compound | cytotoxicity at 10 µM
CC(C)c1ccccc1OCCNC(=O)N1CCC2(CC1)OCCO2 | 8.75%
Cc1csc2ncc(-c3ccnc(N4CCN(C)CC4)n3)c(=O)n12 | 9.43%
COc1cc(CNCc2c(C)nn(CC(C)C)c2N(C)C)ccn1 | -9.3%
Cn1cc(CN2C[C@H]3CCC[C@@H](CNc4ncccn4)[C@H]3C2)cn1 | -2.57%
Cc1nccn1-c1ccc(=O)n(CCNC(=O)c2cccs2)n1 | -5.51%
O=C(NC1CC1)[C@H]1CN(Cc2ccccc2)C[C@@H]1C(=O)c1ccccc1 | 0.401%
Cc1nn(C)c(C)c1CC(=O)N1CCCN(c2cccnn2)CC1 | -2.1%
O=C(c1csnn1)N1CCc2[nH]nc(COc3cccc(Cl)c3)c2C1 | -60%
Cn1cccc1C(=O)N1CCCC2(CCCN2Cc2cccnc2)C1 (stereo unspecified) | 2.88%
COc1cccc(CN(C)C(=O)CN2CCN(CCO)CC2)c1 | 12.3%
CCOc1ccc(-c2cc(CCN)ccc2OC)cc1 | 1.63%
CCn1c(NCC2CCCO2)nc2c(C)nn(C)c2c1=O (stereo unspecified) | -3.09%
Cn1cc(-c2c(C#N)c(N)nc3c2CCc2[nH]ccc2-3)cn1 | -4.37%
c1cc(-c2cn3nccc3nc2C2CCCCC2)nc(N2CCCC2)n1 | 10.7%
O=C(CCc1ccc(Cl)cc1)N1CCC(O)(C(F)(F)F)C1 (stereo unspecified) | 1.16%
O=C(Nc1nncs1)C1CSCN1C(=O)C1CCCC1 (stereo unspecified) | 11.3%
CN1CCN(C(=O)c2cc(-c3ccco3)cs2)CC1 | 1.63%
Cc1nc2c(c(N(C)Cc3ccccc3-n3cccn3)n1)CCNCC2 | -11.2%
Cc1cnc(C(=O)N(C)Cc2nc(-c3ccccn3)no2)cn1 | 3.42%
CCN(CC)CCCC(C)NC(=O)c1cccnc1-n1cccn1 (stereo unspecified) | -0.595%
COCCOc1ccc(NC(=O)N2CCCC2c2cc(C)no2)cn1 (stereo unspecified) | 5.32%

Compound | cytotoxicity at 10 µM
Cc1ccsc1CNCc1c(C(C)C)nn(C)c1N1CCOCC1 | 8.42%
CCCSc1ncc(CN(C)CCN2CCCCC2)cn1 | -1.39%
O=C(c1cc(COc2ccc3c(c2)OCO3)[nH]n1)N1CCCO1 | -1.59%
COCCN1C(=O)[C@@H]2CC[C@H]1CN(S(=O)(=O)c1ccc(C#N)cc1)C2 | -2.59%
O=C(C1CCOc2ccccc21)N1CCOc2ccc(F)cc21 (stereo unspecified) | -7.54%
Cc1cccc(CNC(=O)Nc2ccn(CCN(C)C)n2)c1 | -4.47%
CCN1CCC2(CC1)CC(NC(=O)c1c[nH]cn1)c1ccccc1O2 (stereo unspecified) | -103%
CNC(=O)CCC(=O)N1CCOC(c2ccc3cc(OC)ccc3c2)C1 (stereo unspecified) | 3.85%
CN(C)S(=O)(=O)N(C)C(c1cccc(F)c1)c1ccccn1 (stereo unspecified) | 3.22%
O=S(=O)(Nc1cnc(N2CCOCC2)nc1)c1ccc(Cl)cc1 | -5.82%
CCN(CC)C(CNC(=O)c1c(C)noc1C(C)C)c1ccsc1 (stereo unspecified) | -12.2%
CCn1nc(C)c(CN(CCOC)Cc2ccccn2)c1C | 9.77%
CCc1n[nH]c(C2CN(C(=O)COCC(F)(F)F)CCO2)n1 (stereo unspecified) | -3.48%
CCNC(=O)N1CCC(NC(=O)NCCc2ccc(C)cc2C)C1 (stereo unspecified) | -44.6%
C=C(C)CN(CC)C(=O)c1cc(C)ccc1NS(C)(=O)=O | 5.69%
O=C1N(CC2CC2)C(c2c[nH]nc2-c2cccnc2)NC12CCCC2 (stereo unspecified) | -2.16%
CN1C(=O)C(C)(C)COc2cc(NS(=O)(=O)Cc3ccccc3)ccc21 | -7.79%
O=C(NCC1CC1)[C@@H]1CCO[C@@H]2CCN(Cc3ccc(F)cc3)C[C@H]21 | 1.42%
CCc1nnc(C2Cc3ccccc3CN2Cc2cc(C)on2)o1 (stereo unspecified) | -7.77%
CO[C@H]1C[C@@H](O)C12CCN(CCOc1ccc(Cl)cc1)CC2 | -9.66%
O=C1NC(C(=O)NCc2cccnc2Oc2ccccc2F)CO1 (stereo unspecified) | 8.99%

Compound | cytotoxicity at 10 µM
Cc1nn(C)c(C)c1C1CCCN1CCOc1cccc(C#N)c1 (stereo unspecified) | -8.41%
COC1CCN(C(=O)Cn2cccc(C(F)(F)F)c2=O)C1 (stereo unspecified) | 2.23%
COC(=O)c1cc(C(=O)N2CCCCCC2)n(-c2ccccc2)n1 | -5.33%
O=C(c1ccncc1)N1C[C@H]2CC[C@@H](C1)N(C(=O)N1CCOCC1)C2 | 2.44%
CSCC[C@H](NC(C)=O)c1nc(Cc2ccccc2)n[nH]1 | 5.06%
CC(C)C1CN(C(=O)c2ccc(Cl)cn2)CCCN1CC1CC1 (stereo unspecified) | 5.15%
O=C(NCC(F)(F)F)c1ccc(-n2cccn2)nn1 | -8.35%
Cn1cc(-c2csc(N3CCSCC3)n2)cn1 | -1.31%
Cc1nc(C)n(CC2CCCCN2CCCN2CCCC2=O)n1 (stereo unspecified) | -2.35%
CC(C)c1nc(CNc2ccc(N3CCC(CO)CC3)cn2)cs1 | -2.6%
Cc1ccc(S(=O)(=O)c2ncccc2CN2CCCC2)cc1 | -49.4%
O=C(CN1CCOC(Cn2cncn2)C1)NCc1cccs1 (stereo unspecified) | -10.2%
O=C1CCCc2occ(C(=O)N3CCCC(O)(CO)C3)c21 (stereo unspecified) | -10.1%
CNC(=O)[C@@H](c1ccccc1OC)N1CCC[C@H]1C(=O)N1CC[C@@H](O)C1 | -2.71%
CCNc1cc2c(nn1)CCN(C(=O)c1ccc(-n3cnnc3)cc1)C2 | -3.51%
COC(=O)c1ccc(N(C(=O)c2cccnc2C)C(C)C)c(C)c1 | -8.58%
CS(=O)(=O)N1CCC(NC(=O)COc2ccc(Br)cc2Cl)CC1 | 3.25%
CCn1cnnc1C1CCN(C(=O)c2ccnc(N(C)C)c2)CC1 | 8.2%

— ChEMBL document CHEMBL4513216, “Probing the Open Global Health Chemical Diversity Library for Multistage-Active Starting Points for Next-Generation Antimalarials” (ACS Infect Dis, 2020)
